Screening results from PubChem BioAssay.
TNAP inh noacc – human TNAP enzyme inhibitors, primary screen, biochemical, luminescent, no phosphate acceptor, uHTS; Alkaline phosphatase, tissue-nonspecific isozyme (Homo sapiens), P05186; inhibition, % at 20 µM; purified TNAP, CDP-star luminescence, 30 min; 200,000 compounds, 0.26% hits;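 active = tissue-nonspecific alkaline phosphatase inhibition above about 50% at 20 µM in the single-dose screen, limit read from the data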
Target sequence (P05186 whole entry, looked up): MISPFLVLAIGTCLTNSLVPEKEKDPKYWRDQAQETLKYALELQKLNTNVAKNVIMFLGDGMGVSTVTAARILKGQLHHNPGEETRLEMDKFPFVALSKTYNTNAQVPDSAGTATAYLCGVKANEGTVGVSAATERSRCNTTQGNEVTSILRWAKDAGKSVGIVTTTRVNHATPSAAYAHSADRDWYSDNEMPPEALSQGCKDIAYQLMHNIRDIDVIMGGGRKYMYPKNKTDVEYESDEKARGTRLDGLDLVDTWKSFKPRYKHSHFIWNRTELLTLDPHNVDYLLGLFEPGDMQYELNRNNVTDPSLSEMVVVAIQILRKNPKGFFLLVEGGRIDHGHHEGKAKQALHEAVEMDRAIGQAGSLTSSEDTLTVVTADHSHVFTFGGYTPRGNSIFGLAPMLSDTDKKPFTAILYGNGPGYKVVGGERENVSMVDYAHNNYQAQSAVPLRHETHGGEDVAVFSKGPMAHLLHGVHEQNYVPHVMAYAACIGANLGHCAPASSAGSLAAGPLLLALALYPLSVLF
TNAP inh hi DEA – human TNAP enzyme inhibitors, primary screen, biochemical, luminescent, high phosphate acceptor level, uHTS; Alkaline phosphatase, tissue-nonspecific isozyme (Homo sapiens), P05186; purified TNAP, CDP-star luminescence, 1 M DEA; inhibition, % at 20 µM; 200,000 compounds, 0.03% hits; AID 1135, 2008;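 active = over 50% inhibition of tissue-nonspecific alkaline phosphatase at 20 µM in the single-dose screen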
TNAP act hi DEA – TNAP activators at high phosphate acceptor level, primary screen, biochemical, luminescence, uHTS; purified TNAP, CDP-star luminescence, 1 M DEA, 30 min; hits give high values; 0 = EDTA background, 1 = DMSO-only activity; Alkaline phosphatase, tissue-nonspecific isozyme (Homo sapiens), P05186; 200,000 tested, under 10 active; activation factor at 20 µM; AID 1136, 2008;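 active = activation factor at least 2 at 20 µM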
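Test system – human TNAP · Doses – 20 µM single point · Incubation – 30 min, room temperature · Signal – luminescent substrate turnover signal · Read-out basis – activation factor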
Insulin prom up – insulin promoter activators in MIN6 cells, imaging, high-content screening, mouse beta cells | MIN6 insulin promoter-GFP reporter; hits give high values | z-score at 5 µM | 190,000 compounds, 0.3% hits;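 active = z-score above 3 at 5 µM with at least 500 cells counted in the well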
Autophagy HCS – autophagy modulators in MEF cells, primary screen, imaging, high-content, MEF GFP-LC3; MEF GFP-LC3 puncta imaging; test concentration mostly 10 µM; 190,000 compounds, 0.98% hits; AID 463193, 2010; calls only at 10 µM (by protocol);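 active = percentage of spot-positive cells more than 3 SD above its plate mean, without a fluorescence outlier flag or 80% toxicity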
p47phox inh – p47phox/p22phox peptide binding inhibitors, primary screen, biochemical, uHTS, NADPH oxidase regulatory subunit; Neutrophil cytosol factor 1 (Homo sapiens), P14598; fluorescence polarization, 2 h; inhibition, % at 24.7 µM; 220,000 compounds, 0.53% hits; AID 1274, 2008;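 active = inhibition above about 30%, limit read from the data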
Each line names hits and unclear results; the compound was inactive in the other large screens; ! = not confirmed by another sample. This is a sample that favours compounds with a hit; in the whole collection about 1.8% have one here.

CCN1CCN(CCNC(=O)c2ccc(/C=C3\Sc4ccccc4N(Cc4ccccc4F)C3=O)cc2)CC1	Autophagy HCS active, p47phox inh 86
Clc1ccc(OCc2nnc(-c3ccccc3Br)o2)cc1	none
COc1ccc(-c2csc3nc(-c4ccc(C)cc4)oc(=O)c23)cc1OC	p47phox inh 43 (no result: Insulin prom up)
O=c1oc2c(CN3CCCCC3)c(O)ccc2cc1-c1nc2ccccc2[nH]1	Insulin prom up 3.6 (no result: Autophagy HCS, p47phox inh)
CCC(=O)c1ccc(N2CCN(C(=O)c3ccccc3)CC2)c(F)c1	none
CCc1[nH]c(=O)c(C#N)c2c1CCCC2	p47phox inh 32.9
Cn1cnc2c(N3CCCCC3)nccc21	none
CCn1c(SCC(=O)Nc2ccc3c(c2)oc2ccccc23)nnc1-c1ccc(N)cc1	none (no result: Insulin prom up)
COc1cccc(COCC(O)Cn2cnc3cc(C)c(C)cc32)c1 (stereo unspecified)	none
COc1ccc(OCCC(=O)OCC(=O)NCCc2ccccc2)cc1	none
Cc1ccc(OC(=O)C(C)c2cccc(C(=O)c3ccccc3)c2)cc1 (stereo unspecified)	p47phox inh 31.4
COc1ccc(CCN2C(=O)CC(NNC(=O)c3ccccc3Br)C2=O)cc1OC (stereo unspecified)	none
CCCCn1cnc2c(c(-c3ccccc3)c(-c3ccccc3)n2Cc2ccco2)c1=N	none (no result: TNAP inh noacc, TNAP inh hi DEA, TNAP act hi DEA, Autophagy HCS)
Clc1ccc(OCc2nnc(-c3ccccc3Br)o2)c(Cl)c1	p47phox inh 43
CCCOc1ccc(NC(N)=O)cc1OCCC	p47phox inh 31 (no result: Insulin prom up)
CC(C)(C)n1nc2c(c1NC(=O)c1cc3ccccc3o1)CS(=O)(=O)C2	TNAP inh noacc 51
CCOC(=O)c1c(NC(=O)CC2Nc3ccccc3NC2=O)sc(C)c1C (stereo unspecified)	Autophagy HCS active
COc1ccccc1-c1nc(SCc2ccccn2)n[nH]1	TNAP inh noacc 84 (no result: Insulin prom up, Autophagy HCS)
Cc1ccccc1C(=O)Nc1nnc(SC(C)C)s1	none
CCOC(=O)c1c(C)[nH]c(C(=O)N/N=C/c2cccc(OC)c2)c1C	none
Clc1ccc(/C=N/Nc2nnc(Cl)c3ccccc23)cc1	Autophagy HCS active (no result: Insulin prom up)
O=C1/C(=C/c2ccc(O)c(O)c2)SC(=S)N1Nc1ccccc1	TNAP inh noacc 94, TNAP inh hi DEA 88
C/C(=N\NC(=O)c1cc(C(C)C)[nH]n1)c1ccco1	Autophagy HCS active
Cc1ccc(-n2c(O)c(C=NC3CCS(=O)(=O)C3)c3ccccc3c2=O)cc1 (stereo unspecified)	p47phox inh 51
CN1CCN(CCCN2c3ccccc3Sc3ccc(Cl)cc32)CC1	p47phox inh 110!
N#C/C(=C\c1ccc(-c2cccc([N+](=O)[O-])c2)o1)C(=O)Nc1nc(-c2cccs2)cs1	none (no result: TNAP inh noacc, TNAP inh hi DEA, TNAP act hi DEA, Autophagy HCS)
COc1ccc(-c2oc3ncnc(NCCN4CCOCC4)c3c2-c2ccc(OC)cc2)cc1	Autophagy HCS active (no result: p47phox inh)
C/C(CC(=O)Nc1ccccc1Br)=N\NC(=O)C(=O)N1CCCC1	TNAP inh noacc 66.1
COc1ccc(-c2ccc(/C=N/NC(=O)c3cccnc3)o2)c([N+](=O)[O-])c1	Autophagy HCS active
COC(=O)N/N=C/c1c(C)c(C(=O)c2ccc(F)cc2)n2ccccc12	none
O=C(NCc1cccnc1)c1ccc(COc2ccccc2Br)o1	none
C(=N\Nc1ccccn1)/c1ccc2c(c1)OCCO2	none
Cc1ccc(NC(=O)Cn2c(-c3ccc(F)cc3)cnc2SCC(=O)Nc2c(C)cccc2C)cc1	none
O=C(CSc1ncnc2scc(-c3ccc(Cl)cc3)c12)NCc1ccc2c(c1)OCO2	none
C(=N\Nc1ncnc2ccccc12)/c1ccccc1	Autophagy HCS active
Cc1ccc(NC2(c3nnnn3-c3c(C)cccc3C)CCCCC2)cc1	Autophagy HCS active
COc1cccc(/C=N/NC(=S)Nc2cccc(S(=O)(=O)N(C)C)c2)c1	none (no result: TNAP inh noacc, TNAP inh hi DEA, TNAP act hi DEA, Autophagy HCS)
Cc1cc(C)c2c(=O)n(CC(=O)NCCCN3CCOCC3)sc2n1	none
N#CCOC(=O)c1c2c(nc3ccccc13)CCC2	none (no result: Insulin prom up)
C=CCn1c(SCC(=O)Nc2cc(OC)c(NC(=O)c3ccco3)cc2OC)nnc1-c1ccncc1	none
COc1ccc(OCc2nnc(SC(C)C(=O)Nc3nccs3)n2-c2ccccc2)cc1 (stereo unspecified)	p47phox inh 36
C=CCNC(=O)c1ccccc1NC(=O)C1COc2ccccc2O1 (stereo unspecified)	none
O=C(N/N=C/c1cccc([N+](=O)[O-])c1)C1COc2ccccc2O1 (stereo unspecified)	none
CCn1c(C)c(C(C)=O)c(N2CCN(C(c3ccccc3)c3ccccc3)CC2)nc1=S	Autophagy HCS active
CCOC(=O)C(C)(C)C(=O)C(C)(C)C(O)c1ccccn1 (stereo unspecified)	none
Cc1ccccc1Cn1c(=O)n(CCC(=O)NCc2ccc3c(c2)OCO3)c(=O)c2ccccc21	p47phox inh 37
COc1ccccc1/C=C/C(=O)NCC(=O)N/N=C/c1cc(Br)ccc1OC	none
COc1ccc2c(c1)c1nc3ccccc3nc1n2Cc1ccc(OC)c(OC)c1	none
CCO[C@@H]1OC(C(=O)NCc2nc3ccccc3[nH]2)=C[C@H](c2ccc(C(F)(F)F)cc2)[C@H]1CCCO	none
CCOCc1c(C(=O)OCC(=O)Nc2ccc(C)c(S(=O)(=O)N(C)C)c2)oc2ccccc12	none
Clc1nnc(N/N=C/c2ccccc2)c2ccccc12	none
C/C(N)=C(/C#N)C(=O)CSc1n[nH]c(-c2ccccc2Br)n1	TNAP inh noacc 92
COc1cc(S(=O)(=O)N2CCOCC2)ccc1NC(=O)COC(=O)C12CC3CC(CC(C3)C1)C2	Insulin prom up 3.9
N#Cc1c(Cl)nsc1NC(=O)c1ccccc1	Autophagy HCS active
COc1cc(-c2cc(=O)c3c(O)c(OC)c(OC)c(O)c3o2)ccc1O	TNAP inh noacc 64
CCOc1ccc(NC(=S)N2CCN(CCN3C(=O)c4cccc5cccc(c45)C3=O)CC2)cc1	none (no result: Insulin prom up)
Cc1ccc(NC(=O)c2cc(N3C(=O)CCC3=O)ccc2N2CCOCC2)cc1	Autophagy HCS active
O=C(Cc1c2ccccc2nc2ccccc12)c1ccccc1	none
Cc1c(Nc2ccc(C=O)cc2)c(=O)n(-c2ccccc2)n1C	none
O=C(/C=C/c1ccco1)NC(=S)Nc1ccccc1N1CCCC1	Insulin prom up 3.1
Cn1c(=O)c2c(nc(SCC(=O)c3ccccc3F)n2C)n(C)c1=O	none
